Data: ChEMBL document CHEMBL4330096, “Discovery of potent and selective 5-azaindazole inhibitors of leucine-rich repeat kinase 2 (LRRK2) - Part 1” (Bioorg Med Chem Lett, 2019)

Columns and labels:
[1] = Ratio of drug level in mouse brain to plasma; details: read-out: BPR
Method in brief: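 Mice; ratio based on total (not unbound) compound concentrations in brain versus plasma.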

[2] = molecular target: Casein kinase I (Homo sapiens) (UniProt Q9HCP0+P78368+P48730+P49674+P48729); assay: Inhibition of CK1 (unknown origin) at 1 uM relative to control; format: protein assay
Method in brief: (§1)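 Single-point screen of each compound against a panel of 59 protein kinases, at 1 or 10 μM. The panel data are also summarised as a rescaled geometric mean selectivity score.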

Homo sapiens = species on record: Homo sapiens; assay: Inhibition of PKA (unknown origin) at 1 uM relative to control
Method in brief: (§2)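 Single-concentration screen of each compound against a 59-protein-kinase panel, run at 10 µM or 1 µM. Activity relative to control is shown as a heat map across the panel.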

[3] = molecular target: RAC-alpha serine/threonine-protein kinase (Homo sapiens) (UniProt P31749); assay: Inhibition of PKBa (unknown origin) at 1 uM relative to control; method in brief: as §2
[4] = molecular target: Tyrosine-protein kinase Lck (Homo sapiens) (UniProt P06239); assay: Inhibition of Lck (unknown origin) at 1 uM relative to control; method in brief: as §1
[5] = molecular target: Tyrosine-protein kinase BTK (Homo sapiens) (UniProt Q06187); assay: Inhibition of BTK (unknown origin) at 1 uM relative to control; method in brief: as §1
[6] = molecular target: AMP-activated protein kinase, AMPK (Homo sapiens) (UniProt P54646+O43741+P54619+Q9UGJ0+Q9Y478+Q13131+Q9UGI9); assay: Inhibition of AMPK (unknown origin) at 1 uM relative to control; format: protein-complex assay; method in brief: as §1
[7] = molecular target: Fibroblast growth factor receptor 1 (Homo sapiens) (UniProt P11362); assay: Inhibition of FGFR1 (unknown origin) at 1 uM relative to control; method in brief: as §1
[8] = molecular target: Glycogen synthase kinase-3 beta (Homo sapiens) (UniProt P49841); assay: Inhibition of GSK3b (unknown origin) at 1 uM relative to control; method in brief: as §1
[9] = molecular target: Ribosomal protein S6 kinase alpha-5 (Homo sapiens) (UniProt O75582); assay: Inhibition of MSK1 (unknown origin) at 1 uM relative to control; method in brief: as §2
[10] = molecular target: Mitogen-activated protein kinase 3 (Homo sapiens) (UniProt P27361); assay: Inhibition of ERK1 (unknown origin) at 1 uM relative to control; method in brief: as §1
[11] = molecular target: T1, Eukaryotic elongation factor 2 kinase (Homo sapiens) (UniProt O00418); assay: Inhibition of EF2K (unknown origin) at 1 uM relative to control; method in brief: as §1
T1 sequence (whole entry): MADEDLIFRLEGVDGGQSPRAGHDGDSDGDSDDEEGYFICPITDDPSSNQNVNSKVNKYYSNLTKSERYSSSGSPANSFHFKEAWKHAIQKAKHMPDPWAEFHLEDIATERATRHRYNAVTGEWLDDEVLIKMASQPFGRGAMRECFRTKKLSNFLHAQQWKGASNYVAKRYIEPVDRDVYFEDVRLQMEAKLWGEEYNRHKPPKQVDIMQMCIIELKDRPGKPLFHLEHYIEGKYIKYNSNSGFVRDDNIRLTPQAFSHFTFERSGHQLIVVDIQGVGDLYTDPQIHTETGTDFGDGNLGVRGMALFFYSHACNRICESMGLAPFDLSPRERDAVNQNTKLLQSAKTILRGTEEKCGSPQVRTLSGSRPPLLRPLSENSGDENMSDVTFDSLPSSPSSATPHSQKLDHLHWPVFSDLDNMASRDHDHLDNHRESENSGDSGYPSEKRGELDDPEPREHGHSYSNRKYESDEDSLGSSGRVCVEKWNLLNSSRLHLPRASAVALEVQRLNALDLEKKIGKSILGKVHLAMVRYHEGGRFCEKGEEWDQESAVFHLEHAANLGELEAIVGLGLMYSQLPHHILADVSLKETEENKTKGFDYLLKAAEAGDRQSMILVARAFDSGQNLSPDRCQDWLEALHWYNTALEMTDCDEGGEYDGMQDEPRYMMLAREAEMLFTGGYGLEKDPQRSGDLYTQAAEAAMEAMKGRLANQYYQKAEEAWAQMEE

[12] = molecular target: Ribosomal protein S6 kinase alpha-1 (Homo sapiens) (UniProt Q15418); assay: Inhibition of RSK1 (unknown origin) at 1 uM relative to control; method in brief: as §2
[13] = molecular target: MAP/microtubule affinity-regulating kinase 3 (Homo sapiens) (UniProt P27448); assay: Inhibition of MARK3 (unknown origin) at 1 uM relative to control; method in brief: as §2
[14] = molecular target: Casein kinase 2 (Homo sapiens) (UniProt P67870+P68400+P19784+Q8NEV1); assay: Inhibition of CK2 (unknown origin) at 1 uM relative to control; format: protein assay; method in brief: as §1
[15] = molecular target: Tyrosine-protein kinase CSK (Homo sapiens) (UniProt P41240); assay: Inhibition of CSK (unknown origin) at 1 uM relative to control; method in brief: as §1
[16] = molecular target: Insulin receptor-related protein (Homo sapiens) (UniProt P14616); assay: Inhibition of IRR (unknown origin) at 1 uM relative to control; method in brief: as §1
[17] = molecular target: Mitogen-activated protein kinase 14 (Homo sapiens) (UniProt Q16539); assay: Inhibition of p38a MAPK (unknown origin) at 1 uM relative to control
Method in brief: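 Single-concentration screen across a panel of 59 protein kinases, with each compound tested at one fixed concentration. The read-out is residual kinase activity relative to control. Panel results are also condensed into a rescaled geometric mean (RGM) selectivity score.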

[18] = molecular target: Serine/threonine-protein kinase PLK1 (Homo sapiens) (UniProt P53350); assay: Inhibition of PLK1 (unknown origin) at 1 uM relative to control; method in brief: as §2
[19] = molecular target: Aurora kinase B (Homo sapiens) (UniProt Q96GD4); assay: Inhibition of Aurora B (unknown origin) at 1 uM relative to control; method in brief: as §1
[20] = Lipophilicity, log D of the compound at pH 7.4; format: physicochemical; details: buffer

Chain of Insulin receptor-related protein (Homo sapiens) (P14616 27-742 limits assumed): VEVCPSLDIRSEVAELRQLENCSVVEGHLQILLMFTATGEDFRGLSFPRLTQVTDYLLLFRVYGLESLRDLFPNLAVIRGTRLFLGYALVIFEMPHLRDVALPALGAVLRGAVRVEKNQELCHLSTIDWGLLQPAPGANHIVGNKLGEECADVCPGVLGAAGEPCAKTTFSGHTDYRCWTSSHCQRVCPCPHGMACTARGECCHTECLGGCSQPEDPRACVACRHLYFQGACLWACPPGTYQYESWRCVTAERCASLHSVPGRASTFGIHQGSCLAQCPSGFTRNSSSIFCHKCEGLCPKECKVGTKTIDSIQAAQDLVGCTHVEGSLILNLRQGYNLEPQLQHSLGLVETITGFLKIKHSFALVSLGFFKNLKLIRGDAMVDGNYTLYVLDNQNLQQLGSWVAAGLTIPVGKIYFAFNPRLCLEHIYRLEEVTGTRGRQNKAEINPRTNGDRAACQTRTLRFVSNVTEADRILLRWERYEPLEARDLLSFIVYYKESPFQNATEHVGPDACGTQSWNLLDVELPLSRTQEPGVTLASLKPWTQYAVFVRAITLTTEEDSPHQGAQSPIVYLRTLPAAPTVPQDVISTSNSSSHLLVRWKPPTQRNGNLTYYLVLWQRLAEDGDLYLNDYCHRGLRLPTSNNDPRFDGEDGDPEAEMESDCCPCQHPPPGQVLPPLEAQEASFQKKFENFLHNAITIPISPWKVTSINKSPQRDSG
Chain of Insulin receptor-related protein (Homo sapiens) (P14616 747-1297 limits assumed): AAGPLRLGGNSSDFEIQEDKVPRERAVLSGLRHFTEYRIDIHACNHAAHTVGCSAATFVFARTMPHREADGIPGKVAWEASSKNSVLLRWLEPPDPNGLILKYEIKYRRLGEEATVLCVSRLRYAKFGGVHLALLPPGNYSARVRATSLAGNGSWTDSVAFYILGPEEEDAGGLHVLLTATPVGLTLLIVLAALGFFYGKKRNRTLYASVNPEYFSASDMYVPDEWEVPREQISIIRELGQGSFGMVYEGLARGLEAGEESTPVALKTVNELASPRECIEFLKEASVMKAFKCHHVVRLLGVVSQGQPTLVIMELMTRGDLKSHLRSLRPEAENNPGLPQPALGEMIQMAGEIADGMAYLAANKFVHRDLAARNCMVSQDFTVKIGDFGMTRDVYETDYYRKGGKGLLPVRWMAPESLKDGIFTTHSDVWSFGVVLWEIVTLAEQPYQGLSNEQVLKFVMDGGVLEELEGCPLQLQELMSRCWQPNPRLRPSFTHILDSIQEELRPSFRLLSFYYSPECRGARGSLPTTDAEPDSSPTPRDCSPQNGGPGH
Chain of Ribosomal protein S6 kinase alpha-1 (Homo sapiens) (Q15418 whole entry): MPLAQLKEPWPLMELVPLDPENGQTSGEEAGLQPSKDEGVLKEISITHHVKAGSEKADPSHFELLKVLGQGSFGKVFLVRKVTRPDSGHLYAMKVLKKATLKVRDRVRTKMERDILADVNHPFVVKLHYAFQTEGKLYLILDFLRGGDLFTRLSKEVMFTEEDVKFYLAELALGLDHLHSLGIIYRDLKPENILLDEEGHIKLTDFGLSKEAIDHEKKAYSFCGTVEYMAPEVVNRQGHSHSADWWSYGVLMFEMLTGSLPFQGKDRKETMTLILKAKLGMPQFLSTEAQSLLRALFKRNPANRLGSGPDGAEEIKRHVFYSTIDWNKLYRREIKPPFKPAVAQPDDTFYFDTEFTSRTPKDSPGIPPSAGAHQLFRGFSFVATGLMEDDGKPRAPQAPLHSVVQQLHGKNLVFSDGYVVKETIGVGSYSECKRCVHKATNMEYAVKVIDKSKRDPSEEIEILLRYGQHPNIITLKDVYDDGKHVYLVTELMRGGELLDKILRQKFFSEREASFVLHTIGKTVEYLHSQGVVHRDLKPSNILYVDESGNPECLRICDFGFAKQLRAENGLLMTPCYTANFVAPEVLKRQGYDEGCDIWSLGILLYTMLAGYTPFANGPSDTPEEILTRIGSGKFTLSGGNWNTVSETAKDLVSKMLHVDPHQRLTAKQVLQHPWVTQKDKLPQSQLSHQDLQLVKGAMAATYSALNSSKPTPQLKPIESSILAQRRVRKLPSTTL
Chain of Mitogen-activated protein kinase 3 (Homo sapiens) (P27361 whole entry): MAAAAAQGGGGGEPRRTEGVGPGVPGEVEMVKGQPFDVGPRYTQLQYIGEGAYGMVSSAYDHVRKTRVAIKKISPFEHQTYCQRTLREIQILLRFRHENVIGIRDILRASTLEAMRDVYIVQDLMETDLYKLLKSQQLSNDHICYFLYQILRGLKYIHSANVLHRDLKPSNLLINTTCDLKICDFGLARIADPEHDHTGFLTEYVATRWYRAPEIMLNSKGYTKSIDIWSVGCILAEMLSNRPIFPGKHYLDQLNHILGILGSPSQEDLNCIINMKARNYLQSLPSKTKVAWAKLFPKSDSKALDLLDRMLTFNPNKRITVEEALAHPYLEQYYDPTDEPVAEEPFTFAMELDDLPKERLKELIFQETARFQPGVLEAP
Chain of Fibroblast growth factor receptor 1 (Homo sapiens) (P11362 22-822 limits assumed): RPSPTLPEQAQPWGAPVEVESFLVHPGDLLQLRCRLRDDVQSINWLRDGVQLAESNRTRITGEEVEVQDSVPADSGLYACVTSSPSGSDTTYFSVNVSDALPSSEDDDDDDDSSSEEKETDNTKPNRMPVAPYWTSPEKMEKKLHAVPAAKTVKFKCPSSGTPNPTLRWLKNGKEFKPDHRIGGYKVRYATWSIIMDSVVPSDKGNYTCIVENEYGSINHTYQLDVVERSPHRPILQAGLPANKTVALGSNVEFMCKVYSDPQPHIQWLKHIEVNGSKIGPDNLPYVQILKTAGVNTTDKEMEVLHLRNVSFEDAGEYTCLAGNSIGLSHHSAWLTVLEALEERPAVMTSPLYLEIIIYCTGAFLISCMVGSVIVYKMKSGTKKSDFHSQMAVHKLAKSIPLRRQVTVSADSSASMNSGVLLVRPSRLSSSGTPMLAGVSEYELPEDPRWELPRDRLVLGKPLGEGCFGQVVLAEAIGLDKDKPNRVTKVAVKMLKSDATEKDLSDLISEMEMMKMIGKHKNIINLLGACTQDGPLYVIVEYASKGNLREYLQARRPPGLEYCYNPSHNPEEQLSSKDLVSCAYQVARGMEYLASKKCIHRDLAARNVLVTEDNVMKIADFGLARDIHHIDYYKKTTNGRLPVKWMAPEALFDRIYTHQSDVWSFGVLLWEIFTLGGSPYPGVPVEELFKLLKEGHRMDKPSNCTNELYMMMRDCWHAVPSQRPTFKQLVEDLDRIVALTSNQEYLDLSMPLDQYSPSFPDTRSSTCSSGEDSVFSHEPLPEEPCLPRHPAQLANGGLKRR
Chain of Glycogen synthase kinase-3 beta (Homo sapiens) (P49841 whole entry, looked up): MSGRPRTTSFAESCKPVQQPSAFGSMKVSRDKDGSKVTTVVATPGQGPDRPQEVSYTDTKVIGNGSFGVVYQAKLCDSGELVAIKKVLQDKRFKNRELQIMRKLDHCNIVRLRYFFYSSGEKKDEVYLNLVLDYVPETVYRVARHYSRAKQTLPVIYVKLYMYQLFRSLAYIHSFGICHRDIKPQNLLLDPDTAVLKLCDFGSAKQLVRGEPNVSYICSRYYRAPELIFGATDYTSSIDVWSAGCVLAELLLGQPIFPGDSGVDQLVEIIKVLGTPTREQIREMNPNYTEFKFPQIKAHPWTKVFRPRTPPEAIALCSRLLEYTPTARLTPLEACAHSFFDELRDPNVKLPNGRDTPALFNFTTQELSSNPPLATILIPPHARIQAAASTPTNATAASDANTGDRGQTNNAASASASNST
Chain of Tyrosine-protein kinase CSK (Homo sapiens) (P41240 2-450 limits assumed): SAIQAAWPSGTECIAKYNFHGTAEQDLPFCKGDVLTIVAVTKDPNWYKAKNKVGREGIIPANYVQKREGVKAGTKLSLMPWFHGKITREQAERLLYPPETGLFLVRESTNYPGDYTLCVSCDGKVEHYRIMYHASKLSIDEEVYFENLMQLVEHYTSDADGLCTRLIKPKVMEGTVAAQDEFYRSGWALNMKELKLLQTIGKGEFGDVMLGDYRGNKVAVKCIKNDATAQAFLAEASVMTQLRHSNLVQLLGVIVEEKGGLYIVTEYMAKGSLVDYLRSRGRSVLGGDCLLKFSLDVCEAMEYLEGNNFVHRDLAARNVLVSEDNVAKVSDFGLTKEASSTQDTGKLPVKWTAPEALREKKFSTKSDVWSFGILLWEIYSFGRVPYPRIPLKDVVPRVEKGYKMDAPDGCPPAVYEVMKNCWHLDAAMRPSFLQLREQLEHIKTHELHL
Chain of RAC-alpha serine/threonine-protein kinase (Homo sapiens) (P31749 whole entry): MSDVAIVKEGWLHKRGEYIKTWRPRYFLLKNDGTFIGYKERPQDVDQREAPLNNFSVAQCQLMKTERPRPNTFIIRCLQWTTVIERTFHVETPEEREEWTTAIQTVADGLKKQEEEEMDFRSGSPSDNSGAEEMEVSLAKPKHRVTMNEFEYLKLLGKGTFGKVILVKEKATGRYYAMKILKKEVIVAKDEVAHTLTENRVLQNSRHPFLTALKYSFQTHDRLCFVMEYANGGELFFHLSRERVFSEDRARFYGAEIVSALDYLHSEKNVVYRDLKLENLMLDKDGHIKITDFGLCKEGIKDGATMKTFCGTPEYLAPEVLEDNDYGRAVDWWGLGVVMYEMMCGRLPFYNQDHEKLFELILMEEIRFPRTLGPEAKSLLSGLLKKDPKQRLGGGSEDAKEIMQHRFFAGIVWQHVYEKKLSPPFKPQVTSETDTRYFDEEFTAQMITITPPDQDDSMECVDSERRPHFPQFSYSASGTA
Chain of Mitogen-activated protein kinase 14 (Homo sapiens) (Q16539 whole entry): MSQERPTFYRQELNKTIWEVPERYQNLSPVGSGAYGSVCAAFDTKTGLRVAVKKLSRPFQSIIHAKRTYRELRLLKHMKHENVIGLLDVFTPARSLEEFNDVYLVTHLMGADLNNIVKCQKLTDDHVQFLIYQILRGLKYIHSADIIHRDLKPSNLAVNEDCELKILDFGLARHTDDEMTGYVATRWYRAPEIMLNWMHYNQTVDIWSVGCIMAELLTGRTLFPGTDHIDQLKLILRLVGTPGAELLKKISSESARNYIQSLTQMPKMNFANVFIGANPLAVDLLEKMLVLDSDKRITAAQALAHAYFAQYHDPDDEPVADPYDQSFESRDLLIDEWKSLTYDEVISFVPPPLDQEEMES

Compound	inhibition [2] [%]	inhibition (Homo sapiens) [%]	inhibition [3] [%]	inhibition [4] [%]	inhibition [5] [%]	inhibition [6] [%]	inhibition [7] [%]	inhibition [8] [%]	inhibition [9] [%]	inhibition [10] [%]	inhibition [11] [%]	inhibition [12] [%]	inhibition [13] [%]	inhibition [14] [%]	inhibition [15] [%]	inhibition [16] [%]	inhibition [17] [%]	inhibition [18] [%]	inhibition [19] [%]	other results
Cc1n[nH]c2ccnc(NC3CCCCC3)c12																				Kp [1]: 4
c1cc(-c2n[nH]c3ccnc(OC4CCOCC4)c23)cc(N2CCOCC2)n1	0	26	0	8	51	0	4	36	0	37	9	3	0	3	0	3	0	0	0	
Cc1n[nH]c2ccnc(OC3CCCCC3)c12																				logD [20]: > 4
CC(C)n1cc(-c2n[nH]c3ccnc(OC4CCOCC4)c23)cn1	0	11	0	0	39	19	56	90	18	28	0	62	18	20	0	45	0	0	38	
